Test results taken from ChEMBL document CHEMBL1122665, “Synthesis of thyrotropin-releasing hormone analogues. 1. Complete dissociation of central nervous system effects from thyrotropin-releasing activity” (1984).
Non-standard residues stand in square brackets, D forms with d. Residues, ends and D or L forms follow the SMILES beside them. *: point of attachment. Cha = N[C@@H](CC1CCCCC1)C(=O)O; pGlu = O=C1CC[C@@H](C(=O)O)N1; Nle = CCCC[C@H](N)C(=O)O; Nva = CCC[C@H](N)C(=O)O; Abu = CC[C@H](N)C(=O)O; tBu = CC(C)(C)*

What was measured:
Rattus norvegicus [1] = test: Inhibition of haloperidol catalepsy by less than 50% in a dose of 80 mg/kg, iv in adult male Wistar rats; type: functional
Rattus norvegicus [2] = test: Evaluated for hormonal (TSH) releasing activity in adult male albino rats after single intraperitoneal injection using radioimmunoassay; np-significant activity but not parallel TSH response to the lower and upper doses used; type: functional, organism-based
Method in brief: (§1)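 Two-point assay in adult male albino rats: single ip injection at 1 and 10 μg. Blood drawn 15 min post-injection. Serum TSH measured by radioimmunoassay (NIAMDD rat TSH-RIA system). Relative potency expressed in percent, with synthetic TRH reference set at 100%.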

Rattus norvegicus [3] = test: Anticataleptic effect at effective dose after intravenous administration in adult male Wistar rats; type: functional
Method in brief: (§2)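 Haloperidol catalepsy induced in adult male Wistar rats by 4 mg/kg ip. Analogues given iv at 5 to 80 mg/kg, 2 h after haloperidol. Read-out is inhibition of catalepsy, taken as a measure of dopaminergic stimulation. Synthetic TRH served as reference standard.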

[4] = Evaluated for hormonal (TSH) releasing activity in adult male albino rats after single intraperitoneal injection using radioimmunoassay; type: functional; method in brief: as §1
Rattus norvegicus [5] = test: Evaluated for hormonal (TSH) releasing activity in adult male albino rats after single intraperitoneal injection using radioimmunoassay; np -significant but not parallel TSH response to the lower and upper doses used; type: functional, organism-based; method in brief: as §1
Rattus norvegicus [6] = test: Evaluated for hormonal (TSH) releasing activity in adult male albino rats after single intraperitoneal injection using radioimmunoassay; np- significant activity but not parallel TSH response to the lower and upper doses used; type: functional, organism-based; method in brief: as §1
Rattus norvegicus [7] = test: Anticataleptic effect at effective dose after intravenous administration in adult male Wistar rats.; type: functional; method in brief: as §2
[8] = Rattus norvegicus, iv, read-out: ED50

SMILES	inhibition in vivo at 80 mg/kg (Rattus norvegicus [1]) [%]	ED50 (Rattus norvegicus [3]; [8]) [mg/kg]	Activity [4] [%]	other results
CC(C)C[C@@H](NC(=O)[C@H]1CCC(=O)N1)C(=O)N1CCCC1	20			Activity (Rattus norvegicus [2]): Significant but not parallel
CCNC(=O)[C@H]1CCCN1C(=O)[C@@H](CC(C)C)NC(=O)[C@H]1CCC(=O)N1		56.6	0	
CC(C)C[C@@H](NC(=O)[C@H]1CCC(=O)N1)C(=O)N1CCC[C@@H]1C(=O)NCCN(C)C	10		0	
CC(C)C[C@H](NC(=O)[C@@H]1CCC(=O)N1)C(=O)N1CCC[C@H]1C(N)=O [listing 1 of 2 here]			2.7	ED50 (Rattus norvegicus [3]): 40 mg/kg
NC(=O)[C@@H]1CCCN1C(=O)[C@@H]1CCCN1C(=O)[C@@H]1CCC(=O)N1		80		
CC(C)C[C@H](NC(=O)[C@@H]1CCC(=O)N1)C(=O)N1CCC[C@H]1C(N)=O [listing 2 of 2 here]		70	0	
CCCCCCCC[C@H](NC(=O)[C@@H]1CCC(=O)N1)C(=O)N1CCC[C@H]1C(N)=O	0			Activity (Rattus norvegicus [5]): Significant but not parallel
CC(C)C[C@H](NC(=O)[C@@H]1CCC(=O)N1)C(=O)N1CCC[C@@H]1C(N)=O		> 80	0	
CC(C)C[C@@H](NC(=O)[C@@H]1CCC(=O)N1)C(=O)N1CCC[C@H]1C(N)=O		> 80	0	
COC(=O)[C@H]1CCCN1C(=O)[C@@H](CC(C)C)NC(=O)[C@H]1CCC(=O)N1	0		0	
CC(C)C[C@@H](NC(=O)[C@H]1CCC(=O)N1)C(=O)N1CCC[C@@H]1C(=O)O	0		0.1	
CCCCCCCCCCNC(=O)[C@H]1CCCN1C(=O)[C@@H](CC(C)C)NC(=O)[C@H]1CCC(=O)N1	10		0	
NC(=O)[C@@H]1CCCN1C(=O)[C@@H]1CCCN1C(=O)[C@H]1CCC(=O)N1				Activity (Rattus norvegicus [6]): Significant but not parallel
C[C@H](NC(=O)[C@@H]1CCC(=O)N1)C(=O)N1CCC[C@H]1C(N)=O ([pGlu]-Ala-Pro-NH2)	0		0	
NC(=O)[C@@H]1CCCN1C(=O)CNC(=O)[C@@H]1CCC(=O)N1 ([pGlu]-Gly-Pro-NH2)	10		0	
CC[C@H](C)[C@H](NC(=O)[C@@H]1CCC(=O)N1)C(=O)N1CCC[C@H]1C(N)=O ([pGlu]-Ile-Pro-NH2)	10		0.2	
CSCC[C@H](NC(=O)[C@@H]1CCC(=O)N1)C(=O)N1CCC[C@H]1C(N)=O ([pGlu]-Met-Pro-NH2)	40		1	
NC(=O)[C@@H]1CCCN1C(=O)[C@H](Cc1ccccc1)NC(=O)[C@@H]1CCC(=O)N1 ([pGlu]-Phe-Pro-NH2)	40			
CC(C)(C)OC[C@H](NC(=O)[C@@H]1CCC(=O)N1)C(=O)N1CCC[C@H]1C(N)=O ([pGlu]-Ser(tBu)-Pro-NH2)	0		0.2	
C[C@@H](O)[C@H](NC(=O)[C@@H]1CCC(=O)N1)C(=O)N1CCC[C@H]1C(N)=O ([pGlu]-Thr-Pro-NH2)		80	25.7	
CC(C)[C@H](NC(=O)[C@@H]1CCC(=O)N1)C(=O)N1CCC[C@H]1C(N)=O ([pGlu]-Val-Pro-NH2)		> 80	3.1	
CC[C@H](NC(=O)[C@@H]1CCC(=O)N1)C(=O)N1CCC[C@H]1C(N)=O ([pGlu]-[Abu]-Pro-NH2)		≥ 80	0	
NC(=O)[C@@H]1CCCN1C(=O)[C@H](CC1CCCCC1)NC(=O)[C@@H]1CCC(=O)N1 ([pGlu]-[Cha]-Pro-NH2)	20		45.6	
CCCC[C@H](NC(=O)[C@@H]1CCC(=O)N1)C(=O)N1CCC[C@H]1C(N)=O ([pGlu]-[Nle]-Pro-NH2)		16.8	3.8	
CCC[C@H](NC(=O)[C@@H]1CCC(=O)N1)C(=O)N1CCC[C@H]1C(N)=O ([pGlu]-[Nva]-Pro-NH2)		11.4	0	
NC(=O)[C@@H]1CCCN1C(=O)[C@H](Cc1c[nH]cn1)NC(=O)[C@@H]1CCC(=O)N1 [PROTIRELIN]	40		100	ED50 (Rattus norvegicus [7]): 113 mg/kg
